In ChEMBL document CHEMBL4359883, “4(1H)-quinolone derivatives overcome acquired resistance to anti-microtubule agents by targeting the colchicine site of β-tubulin” (Eur J Med Chem, 2019):
The source made the active and inactive calls. The rule behind the calls is not given here.

Experiments:
A549 = test: Antiproliferative activity against human A549 cells assessed as reduction in cell viability after 72 hrs by MTS assay; assay type: functional, cell-based; details: A549, 72 h
Method in brief: (§1)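 Cells plated at 2000/well, cultured overnight, then exposed to a range of compound concentrations for 72 h. MTS reagent added for 1–4 h at 37 °C and absorbance read at 490 nm. Cultured in RPMI 1640 or DMEM with 10% heat-inactivated FBS under 5% CO2. Data are the mean of three determinations.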

SAS = test: Antiproliferative activity against human SAS cells assessed as reduction in cell viability after 72 hrs by MTS assay; assay type: functional, cell-based; method in brief: as §1
NCI-H1975 [1] = test: Antitumour activity against human NCI-H1975 cells xenografted in Balb/c mouse assessed as reduction in tumour size at 8 mg/kg, ip administered 3 times per week and measured on day 25 (reference value: 1749 +/- 234.5 mm3); assay type: functional
CL1-0 [2] = test: Induction of apoptosis in human CL1-0 cells assessed as cleaved caspase 3 expression at 20 nM by immunoblotting analysis; assay type: functional, cell-based; details: TDE = time-dependent effect
CL1-0 [3] = test: Induction of apoptosis in human CL1-0 cells assessed as bax protein expression after 24 hrs by immunoblotting analysis; assay type: functional, cell-based
NCI-H1975 [4] = test: Induction of apoptosis in human NCI-H1975 cells assessed as bax protein expression after 24 hrs by immunoblotting analysis; assay type: functional, cell-based
NCI-H1975 [5] = test: Induction of apoptosis in human NCI-H1975 cells assessed as caspase 8 activation at 40 to 80 nM after 24 hrs by immunoblotting analysis; assay type: functional, cell-based
CL1-0 [6] = test: Induction of mitotic arrest in human CL1-0 cells assessed as cyclin A expression at 20 to 40 nM after 24 hrs by immunoblotting analysis; assay type: functional, cell-based
NCI-H1975 [7] = test: Induction of mitotic arrest in human NCI-H1975 cells assessed as cyclin A at 40 to 80 nM after 24 hrs by immunoblotting analysis; assay type: functional, cell-based
CL1-0 [8] = test: Induction of morphological changes in human CL1-0 cells assessed as disruption of mitotic spindle arrangement at 20 nM after 6 hrs by DAPI staining based confocal microscopic analysis; assay type: functional, cell-based
Method in brief: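 Cells exposed for 6 h, fixed in 3.7% paraformaldehyde, permeabilized with 0.1% Triton X-100. Stained with anti-α-tubulin (1:1000) overnight at 4 °C, FITC secondary 1 h at 37 °C, nuclei counterstained with DAPI. Imaged by confocal laser scanning microscopy.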

[9] = target: Tubulin alpha (Homo sapiens) (UniProt P0DPH7+P68366+Q71U36+P68363+Q9BQE3+Q6PEY2+A6NHL2+Q9NY65); test: Induction of microtubule depolymerization in human CL1-0 cells assessed as increase in alpha tubulin soluble form by immunoblot analysis; assay type: cell-based
Method in brief: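 Lysate spun at 16,000 rpm for 15 min at room temperature. Soluble (monomer) and particulate (polymer) fractions immunoblotted for α-tubulin.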

Tubulin (Homo sapiens) = Tubulin (Homo sapiens) (UniProt P68371+Q9H4B7+P0DPH7+P68366+Q13509+Q71U36+P04350+Q3ZCM7+P07437+P68363+Q9BQE3+Q6PEY2+Q13885+Q9BVA1+Q9BUF5); test: Binding affinity to tubulin (unknown origin) assessed as increase in Beta-col fragment production at 100 uM after 30 mins by coomassie brilliant blue staining based trypsin proteolysis assay; assay type: protein-complex assay
Method in brief: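 Tubulin (1 mg/mL) preincubated with 100 µM compound for 30 min at 30 °C in 0.1 M MES, 1 mM MgCl2, 1 mM EGTA, pH 6.9. Trypsin added at 25 µg/mL (1:40 w/w) for 10 min on ice. Fragments resolved on 15% SDS-PAGE, stained with Coomassie and quantified by densitometry.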

NCI-H1975 [10] = test: Induction of apoptosis in human NCI-H1975 cells assessed as increase in cyclin B1 expression at 25 to 50 nM after 24 hrs by immunoblotting analysis; assay type: functional, cell-based
[11] = Toxicity in Balb/c mouse xenografted with human NCI-H1975 cells assessed as effect on body mass at 4 to 8 mg/kg, ip administered 3 times per week for 21 days; assay type: organism-based; details: in vivo, 504 h
Method in brief: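 H1975 tumors grown in right flank of 6-week-old BALB/c nude mice; after establishment, 4 or 8 mg/kg compound dissolved in DMSO, or DMSO alone, given intraperitoneally three times a week. Body mass taken before each dose.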

[12] = Toxicity in Balb/c mouse xenografted with human KBtax cells assessed as effect on body mass at 8 mg/kg, ip administered 3 times per week and measured after 21 days; assay type: organism-based; details: in vivo, 504 h
Method in brief: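 KBtax cells (1×10^7) injected subcutaneously into right flank of 6-week-old BALB/c nude mice; after tumor establishment, compounds dissolved in DMSO given intraperitoneally three times a week for 21 days alongside DMSO vehicle group (n = 5 per group). Body mass recorded before each dose.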

[13] = Toxicity in Balb/c mouse xenografted with human KBtax cells assessed as serum ALT level at 8 mg/kg, ip administered 3 times per week and measured after 21 days (reference value: 32.7 +/- 4.8 IU/L); assay type: organism-based; details: in vivo, 504 h
Homo sapiens [14] = organism: Homo sapiens; test: Effect on p-gp expression in human KBtax cells at 30 to 60 nM after 24 hrs by immunoblotting analysis; assay type: functional, cell-based
Homo sapiens [15] = organism: Homo sapiens; test: Induction of mitotic arrest in human KBtax cells assessed as increase in p-HH3 expression at 30 to 60 nM after 24 hrs by immunoblotting analysis; assay type: functional, cell-based

Row | SMILES | IC50 (A549) [nM] | IC50 (SAS) [nM] | Activity (NCI-H1975 [1]) [mm3] | Activity (CL1-0 [2]) | Activity (CL1-0 [3]) | Activity (NCI-H1975 [4]) | Activity (NCI-H1975 [5]) | Activity (CL1-0 [6]) | Activity (NCI-H1975 [7]) | Activity (CL1-0 [8]) | Activity [9] | Activity (Tubulin (Homo sapiens)) | Activity (NCI-H1975 [10]) | Activity [11] | Activity [12] | Activity [13] [IU/L] | Activity (Homo sapiens [14]) | Activity (Homo sapiens [15])
1 | CCOC(=O)c1ccc2nc(-c3ccccc3)cc(O)c2c1 | 20 | 78 | 587.2 | Tde | Dose-dependent effect | Dose-dependent effect | inactive | inactive | inactive | Active | Active | Active |  |  |  |  |  | 
2 | CCOC(=O)c1ccc2[nH]c(-c3cccc(F)c3)cc(=O)c2c1 |  |  |  |  |  |  |  |  |  |  |  |  | Active | Non-Toxic | Non-Toxic | 64 | inactive | Active
